GRIN3A LBD mod: modulates the human NR3A ligand-binding domain; Tm shift relative to glycine control, % at 25 µM; NR3A LBD differential scanning fluorimetry, Tm shift; 0% = protein alone, 100% = glycine-bound protein; hit rate 2.5% among 340,000;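 active = melting temperature shift of at least 10% of the positive control shift, at one fixed dose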
MT1-MMP act inh: inhibitors of human MT1-MMP activation; AID 651647; hit rate 0.061% among 360,000; GFP/RFP ratio change, % at 20 µM; HT1080 RFP-PRO-GFP cells, GFP/RFP ratio fluorescence, overnight; percent of plate control window, DMSO zero;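 active = GFP/RFP ratio change of at least 30% with cell ATP level not reduced by more than half and red fluorescence within 50% of control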
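Assay system – RFP-PRO-GFP reporter HT1080 cells · Compound dosing – single dose of 20 µM compound, 1% DMSO final · Incubation – overnight compound exposure at 37 °C · Measure – GFP/RFP fluorescence ratio · Benchmarks – DMSO wells and RFP-L50D-GFP cells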
MPTP inh: permeability transition pore inhibition | inhibition, % at 10 µM | hit rate 1.4% among 360,000 | isolated mouse mitochondria, Ca2+ swelling absorbance, 30 min;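 active = inhibition of 50% or more, scaled per plate between neutral and stimulator controls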;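 note: 0% = DMSO wells given calcium and 100% = 1 mM EGTA wells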
ADAM17 inh: inhibitors of human ADAM17; P78536; hit rate 0.83% among 370,000; recombinant ADAM17, EDANS/DABCYL FRET peptide cleavage; AID 720648; inhibition, % at 6.95 µM;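 active = inhibition above the mean of compounds lying between control limits plus 3 SD, set per campaign, cut at about 8.5% in these data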;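 note: 0% = DMSO-only wells as the low control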
SKN-1 inh: C. elegans SKN-1 inhibition. hit rate 0.49% among 360,000. inhibition, % at 21.8 µM. C. elegans VP596 Pgst-4::GFP/RFP ratio, acrylamide-induced, 24 h;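 active = interference check ratio from 0.5 to 1.5 plus GFP to RFP signal ratio inhibition reaching or exceeding a fixed threshold, cut at about 30% in these data, passing the limit was not always enough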
ADAM10 inh: inhibitors of human ADAM10; O14672; recombinant ADAM10, EDANS/DABCYL FRET peptide cleavage, 3 h; hit rate 0.62% among 370,000; inhibition, % at 7 µM; AID 720582;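 active = inhibition above a per-campaign cutoff equal to the mean of compounds falling between control-based bounds plus 3 SD, cut at about 20% in these data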;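 note: 0% = DMSO wells while the 100% control is not disclosed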
Target sequence (O14672 214-748 limits assumed): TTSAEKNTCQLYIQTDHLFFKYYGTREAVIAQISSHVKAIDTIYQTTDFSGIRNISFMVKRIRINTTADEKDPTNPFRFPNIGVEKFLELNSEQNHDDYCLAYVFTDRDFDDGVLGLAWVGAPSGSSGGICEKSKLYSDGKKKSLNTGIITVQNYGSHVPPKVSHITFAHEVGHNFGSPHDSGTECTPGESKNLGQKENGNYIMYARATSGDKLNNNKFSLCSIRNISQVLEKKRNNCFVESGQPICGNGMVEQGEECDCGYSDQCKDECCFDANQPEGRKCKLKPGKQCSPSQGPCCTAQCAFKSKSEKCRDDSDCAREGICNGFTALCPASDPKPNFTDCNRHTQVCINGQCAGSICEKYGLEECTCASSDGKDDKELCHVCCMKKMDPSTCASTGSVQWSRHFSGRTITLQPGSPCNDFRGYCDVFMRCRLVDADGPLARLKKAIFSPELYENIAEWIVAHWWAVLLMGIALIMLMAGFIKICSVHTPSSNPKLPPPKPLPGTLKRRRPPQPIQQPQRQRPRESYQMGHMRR
Starred values were filed as active, the others as inactive; i = inactive; . = no result given. Sampled rows, rich in hits. Any-hit rate of the full collection: about 4.7%.

SMILES	GRIN3A LBD mod	MT1-MMP act inh	MPTP inh	ADAM17 inh	SKN-1 inh	ADAM10 inh
O=C(COC(=O)c1cccc(S(=O)(=O)N2CCCC2)c1)Nc1ccccc1C(F)(F)F	0	7	1	-4	4	-6
N#C/C(=C\c1c[nH]c2ccccc12)C(=O)Nc1ncc(Cc2ccc(Cl)cc2Cl)s1	38*	3	5	1	2	-3
COc1ccc(C(=O)N/N=C/c2ccc(OC(=O)c3cccc4ccccc34)c([N+](=O)[O-])c2)cc1	12*	9	1	-1	2	-2
COc1ccc(C(O)c2nc(-c3ccccc3)cs2)cc1 (stereo not drawn)	.	4	0	2	21	0
CN(Cc1ccccc1)C(=O)c1cccc(NC(=O)Cc2ccc(NC(=O)C3CCN(C(=O)c4ccccc4)CC3)cc2)c1	1	0	0	-2	3	-8
COc1ccc(-c2cc3ccccc3c(=O)o2)cc1	.	5	1	-479	15	i
CN(C)c1ccc(/C=N/NC2=NS(=O)(=O)c3ccccc32)cc1	4	-3	0	0	39*	8
O=C(C1CCCN1S(=O)(=O)c1ccc(Cl)c(Cl)c1)N1CCOCC1 (stereo not drawn)	10*	-2	0	-2	-4	0
Cc1ccc(C(=O)COC(=O)CNS(=O)(=O)c2ccccc2)cc1[N+](=O)[O-]	18*	1	0	-1	0	-3
CCCCCc1ccc(-c2cn(Cc3ccc(C(=O)c4ccccc4)cc3)nn2)cc1	-2	-17	1	-5	-15	2
N=c1sccn1CC(=O)Nc1cc(Cl)ccc1Oc1ccccc1	1	-4	9	.	-1	.
O=C(N/N=C/c1c[nH]c2ccccc12)c1ccc(Cl)cc1	37*	2	1	0	-8	-4
Cn1nccc1C(=O)N1CCC(Cc2ccccc2)CC1	-2	0	3	1	38*	-6
COc1cc2c(c(OC)c1CC=C(C)C)C[C@H](c1ccc(O)cc1O)CO2	19*	0	2	6	10	2
N=C1S/C(=C\c2ccc(O)cc2)C(=O)N1c1ccc(F)cc1	22*	0	0	.	2	.
C/C(=N\NC(=O)c1cccc(S(=O)(=O)Nc2cccc(Cl)c2)c1)c1cccs1	14*	-1	5	-2	-2	10
CCN(C(=O)COC(=O)c1ccc(=O)n(Cc2ccccc2)n1)C1CCCCC1	-2	-1	0	-1	7	-11
Oc1ccc(C=NN=C2c3ccccc3-c3ccccc32)c(O)c1	23*	-2	3	2	18	-4
O=C(Nc1ccc(S(=O)(=O)N2CCOCC2)cc1)c1ccc(Cl)s1	35*	11	8	1	-2	4
COc1cccc(-c2cc(N)nn2C(=O)Nc2ccc(Cl)cc2)c1	27*	3	2	6	20	11
Nc1cc2c(cc1[N+](=O)[O-])-c1ccccc1C2=NO	23*	-16	3	3	-2	1
COc1ccc(-c2csc(NC(=O)c3ccco3)n2)cc1	-6	6	-4	8	29	10
COc1cccc(N2CCN(C(=O)CN3C(=O)NC(C)(c4ccc5ccccc5c4)C3=O)CC2)c1 (stereo not drawn)	19*	-13	-2	2	18	-1
O=C(Nc1nc2c(s1)CCc1ccccc1-2)c1ccco1	-8	-4	2	1	41*	6
Cc1cc(C)c2sc(NC(=O)c3ccc([N+](=O)[O-])o3)nc2c1	15*	4	4	-2	21	-10
SMILES	GRIN3A LBD mod	MT1-MMP act inh	MPTP inh	ADAM17 inh	SKN-1 inh	ADAM10 inh
O=C(N/C(=C/c1cccc(Br)c1)c1nc(=S)[nH][nH]1)c1ccccc1	22*	-8	3	4	8	5
N=c1c(C(=O)NCc2ccccc2)cc2c(=O)n3ccccc3nc2n1Cc1ccco1	-2	-11	0	-113	37*	-370
Cc1sc2ncnc(NCc3ccco3)c2c1C	-2	0	3	-4	1	-9
C=CCSc1nnc(-c2cccc3ccccc23)o1	-2	7	-3	-3	-3	-13
Cc1ccc(N2C(=O)N(CC(=O)c3cc(C)ccc3C)C(=O)C2C)cc1 (stereo not drawn)	13*	0	3	0	-2	8
COC(=O)/C(=C\c1cccnc1)NC(=O)c1ccc(OCc2ccccc2)cc1	-4	3	0	-4	-11	1
CCN1CCN(c2ccc(NC(=O)c3cccc(OCc4ccccc4)c3)cc2)CC1	-1	9	-4	-3	31	1
Cc1cc(C(=O)CSc2nnc(-c3ccc(Cl)cc3)n2C)c(C)n1CC1CCCO1 (stereo not drawn)	-1	4	-1	-4	6	-5
N[C@@H](Cc1cc(I)c(O)c(I)c1)C(=O)O	-4	.	0	-6	-11	-6
Cc1nc2ccccc2n1CC(=O)NN	-2	1	2	0	8	-7
O=C(NN=C1CCCCCC1)c1c[nH]c2ccccc12	20*	-6	-18	0	14	2
COc1ccc(NC(=O)C2=C(C)NC(=S)NC2c2ccc(O)c(OC)c2)cc1 (stereo not drawn)	2	1	0	0	-10	-8
O=C(CCc1nc(-c2ccc(Cl)cc2)no1)NC1CCCCC1	0	2	-1	-2	-26	-4
O=C(Nc1nnc(COc2ccccc2F)s1)Nc1ccccc1F	9	5	19	4	7	10
Cc1ccc(CNC(=O)Nc2ccc(OC(F)(F)F)cc2)n1C	2	-5	2	-6	12	-12
Cc1ccc(OCC(=O)N(C)CC(=O)Nc2ccc(Cl)c(C(F)(F)F)c2)c([N+](=O)[O-])n1	0	5	0	3	-24	8
c1ccc(Oc2cccc(CN3CCOCC3)c2)cc1	-4	5	-1	-2	7	2
CC(=O)Nc1ccc(-c2cn3cc(C)ccc3n2)cc1	20*	2	0	-121	-6	-403
Cc1nc(NC(=O)/C=C/c2ccccc2)sc1C(=O)Nc1ccccc1	21*	5	1	-3	21	-1
COc1ccc(NC(=O)CN2CCN(Cc3ccc4c(c3)OCO4)CC2)cc1OC	2	-2	1	-3	37*	-4
CCOC(=O)N1CCC(N(CCCOC)C(=O)Nc2ccc(CC)cc2)CC1	4	2	0	0	15	1
Cc1cccc(C(=O)N(Cc2cccs2)C2CCS(=O)(=O)C2)c1 (stereo not drawn)	0	-1	-2	-3	36*	-3

Compound activity as filed in PubChem BioAssay.
